GPR7 antagonist: human neuropeptides B/W receptor 1 antagonism. GPR7-expressing cells, fluorescence antagonist assay. inhibition, % at 4.4 µM. 290,000 compounds, 1.1% hits; in the data active = inhibition above about 16%, passing the limit was not always enough;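 note: cells stimulated with the agonist NPW; 0% = agonist with vehicle and 100% = vehicle without agonist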
FID counter: counter-screen for HCV NS3 helicase inhibitors: DNA intercalator displacement | DNA fluorescent intercalator displacement, fluorescence | inhibition, % at 7.9 µM | 290,000 compounds, 0.17% hits; in the data active = inhibition above about 37%;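 note: 0% = vehicle and 100% = reference compound; higher means more ethidium bromide displaced from hairpin DNA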
NS3 helicase inh: blocks Hepatitis C virus NS3 helicase unwinding. NS3 helicase DNA unwinding, Cy5 molecular beacon fluorescence. inhibition, % at 10.9 µM. 290,000 compounds, 0.56% hits;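 active = inhibition above the mean of all tested compounds plus 3 SD, set per campaign, cut at about 35% in these data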;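 note: 0% = DMSO wells and 100% = thioflavine S control wells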
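Assay system – hepatitis C virus NS3 helicase domain fragment enzyme · Buffer or medium – MOPS pH 6.5, MgCl2, DTT, Tween20, BSA · Reagent – Cy5/quencher beacon DNA duplex and ATP to start · Compound – single 10.9 µM dose · Timing – 1 h at 25 °C · Technique – Cy5 beacon fluorescence read at start and 1 h · Measure – % inhibition of unwinding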
GRK2 aptamer HTS: blocks RNA aptamer binding to human GRK2; bead flow cytometry, FAM-aptamer displacement from GRK2; inhibition of aptamer binding, % at 10 µM; 330,000 compounds, 0.59% hits; AID 488847;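 active = inhibition of aptamer binding above 40%, roughly 3 SD of noise, on plates passing a quality check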;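 note: median bead fluorescence of bound FAM aptamer so fluorescent compounds give negative values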
DAGLB inhibitor: diacylglycerol lipase beta (human) inhibition. HEK293T DAGLB membrane lysate, EnzChek fluorogenic substrate. Q8NCG7. inhibition, % at 5.17 µM. 340,000 compounds, 0.059% hits. AID 504411; in the data active = inhibition above about 34%;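 note: 0% = enzyme with vehicle and 100% = wells lacking enzyme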
Target sequence (Q8NCG7 whole entry, looked up): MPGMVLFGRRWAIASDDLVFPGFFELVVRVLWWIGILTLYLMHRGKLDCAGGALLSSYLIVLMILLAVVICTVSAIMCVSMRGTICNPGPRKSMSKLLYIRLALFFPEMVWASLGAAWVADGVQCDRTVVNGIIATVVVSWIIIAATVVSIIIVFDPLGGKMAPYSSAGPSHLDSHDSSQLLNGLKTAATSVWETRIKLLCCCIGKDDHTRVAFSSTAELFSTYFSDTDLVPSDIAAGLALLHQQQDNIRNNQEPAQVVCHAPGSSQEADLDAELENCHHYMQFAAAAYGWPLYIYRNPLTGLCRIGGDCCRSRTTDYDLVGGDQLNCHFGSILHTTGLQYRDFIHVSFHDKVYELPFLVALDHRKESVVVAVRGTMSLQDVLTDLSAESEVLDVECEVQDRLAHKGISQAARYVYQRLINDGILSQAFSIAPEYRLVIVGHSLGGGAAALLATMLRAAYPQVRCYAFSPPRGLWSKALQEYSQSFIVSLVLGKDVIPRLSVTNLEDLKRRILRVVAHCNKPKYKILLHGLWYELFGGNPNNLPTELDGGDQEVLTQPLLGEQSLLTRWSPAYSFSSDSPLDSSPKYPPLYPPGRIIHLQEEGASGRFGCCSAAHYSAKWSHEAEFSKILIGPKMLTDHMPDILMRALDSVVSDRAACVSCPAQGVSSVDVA
HCV core dimer: HCV core protein dimerization inhibition | inhibition, % at 5 µM | 300,000 compounds, 0.33% hits | TR-FRET GST/Flag-core106 dimerization, 1536-well;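 active = inhibition above the mean of all tested compounds plus 3 SD, set per screening campaign, cut at about 45% in these data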
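System – GST-tagged and Flag-tagged HCV core protein residues 1-106 · Repeats – one well for each compound · Technique – TR-FRET 671 and 617 nm emission · Doses – one concentration, 5 µM, in 0.5% DMSO · Times – 4 h, 22.5 °C incubation · Also added – Eu donor and XL665 acceptor anti-tag antibodies · Measure – percent inhibition of core106 dimerization signal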
GPR7 antag conf: confirmation of human GPR7 antagonists. shares compounds with GPR7 antagonist. GPR7-expressing cells, calcium fluorescence antagonist mode. inhibition, % at 4.4 µM. 2,400 compounds, 52% hits. AID 1952; in the data active = inhibition above about 24%;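 note: stimulated with the GPR7 agonist NPW; 0% = agonist plus vehicle and 100% = vehicle alone without agonist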
MCHR1 antag: counter-screen for GPR7 antagonists: antagonists of human MCHR1; shares compounds with GPR7 antagonist; MCHR1-expressing cells, fluorescence antagonist assay; inhibition, % at 4.4 µM; 2,400 compounds, 62% hits; AID 2148; in the data active = inhibition above about 22%;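 note: 0% = vehicle with agonist and 100% = vehicle without agonist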
* marks the source's active call; other numbers are inactive results. Only some compounds are listed: those with a hit (about 2.2% of all), similar ones and a draw of the others.

How did CC(=O)N1c2ccc(S(=O)(=O)N3CCCC(C(=O)N4CCCCC4)C3)cc2CC1C (stereo unspecified) do in these assays?
GPR7 antagonist: -1; FID counter: -48; NS3 helicase inh: -2; GRK2 aptamer HTS: 0; DAGLB inhibitor: 0; HCV core dimer: 2

How did Cc1cc(C[n+]2cc(Br)ccc2N)c2ncccc2c1 do in these assays?
GPR7 antagonist: 30*; FID counter: 0; NS3 helicase inh: -9; GRK2 aptamer HTS: 0; DAGLB inhibitor: 1; HCV core dimer: -13; GPR7 antag conf: 29*; MCHR1 antag: 16

What do the screens show for `CC(C)Sc1ccccc1C(=O)Nc1ccc2c(c1)n(C)c(=O)n2C`?
GPR7 antagonist: -13; FID counter: -26; NS3 helicase inh: 3; GRK2 aptamer HTS: 2; DAGLB inhibitor: -1

What do the screens show for `COc1ccc(C2=CC3=CC(=O)C(C)(O)C(=O)C3=CO2)cc1` (stereo unspecified)?
GRK2 aptamer HTS: 2; HCV core dimer: 19

What do the screens show for `Cc1ccccc1NC(=O)Nc1ccc(C(F)(F)F)cc1`?
GPR7 antagonist: 54*; FID counter: 6; NS3 helicase inh: -5; GRK2 aptamer HTS: 7; DAGLB inhibitor: -2; HCV core dimer: 0; GPR7 antag conf: 69*; MCHR1 antag: 52*

Results for CCN1CCN(C(=S)Nc2ccc3nc(N4CCN(C)CC4)cc(C)c3c2)CC1 ?
GPR7 antagonist: -7; FID counter: 32; NS3 helicase inh: 14; GRK2 aptamer HTS: 0; DAGLB inhibitor: 0; HCV core dimer: -1

Results for COc1ccc(C(C(=O)NC2CCCC2)N(Cc2cccnc2)C(=O)c2snc(C(N)=O)c2N)cc1OC (stereo unspecified) ?
GPR7 antagonist: -11; FID counter: -22; NS3 helicase inh: 3; GRK2 aptamer HTS: 0; DAGLB inhibitor: 0; HCV core dimer: -3

How did Cc1ccc(CNC(=O)CCS(=O)(=O)c2ccc(Br)cc2)cc1 do in these assays?
GPR7 antagonist: 7; FID counter: -9; NS3 helicase inh: -7; DAGLB inhibitor: 2

What do the screens show for `O=C(c1ccc(Cl)cc1)C(CN1CCCC1)c1ccccc1` (stereo unspecified)?
GPR7 antagonist: 74*; FID counter: -5; NS3 helicase inh: -8; GRK2 aptamer HTS: 0; DAGLB inhibitor: 18; HCV core dimer: 5; GPR7 antag conf: 46*; MCHR1 antag: 87*

What do the screens show for `CO/N=C/Cc1c([N+](=O)[O-])c(C)nn1C`?
GPR7 antagonist: 28*; FID counter: 2; NS3 helicase inh: -13; GRK2 aptamer HTS: 1; DAGLB inhibitor: -3; HCV core dimer: 0; GPR7 antag conf: -7; MCHR1 antag: -11

Results for CC(=O)Nc1cc2c(cc1Cl)-c1ccccc1C2O (stereo unspecified) ?
DAGLB inhibitor: 5

What do the screens show for `CCN(c1ccccc1)S(=O)(=O)c1cc(C(=O)Nc2cccc(Cl)c2)ccc1F`?
GPR7 antagonist: 26*; FID counter: 3; NS3 helicase inh: -8; GRK2 aptamer HTS: 0; DAGLB inhibitor: -7; HCV core dimer: 4; GPR7 antag conf: 9; MCHR1 antag: 51*

What do the screens show for `COc1ccc(C2CC(=O)C(C=NCCN3CCOCC3)=C(O)C2)cc1` (stereo unspecified)?
GPR7 antagonist: 23*; FID counter: -2; NS3 helicase inh: 15; GRK2 aptamer HTS: 1; DAGLB inhibitor: -1; HCV core dimer: -3; GPR7 antag conf: -1; MCHR1 antag: 5

What do the screens show for `CNC(=O)c1c(C)[nH]c(=S)c(C#N)c1-c1ccco1`?
GPR7 antagonist: -11; FID counter: -8; NS3 helicase inh: 19; GRK2 aptamer HTS: 1; DAGLB inhibitor: -2; HCV core dimer: 3

What do the screens show for `O=C(Nc1ccc2c(c1)C(=O)OC2)c1ccccc1Cl`?
GPR7 antagonist: -11; FID counter: -8; NS3 helicase inh: 25; GRK2 aptamer HTS: 4; DAGLB inhibitor: 0; HCV core dimer: -18

Assay outcomes (PubChem BioAssay)
